Source: ChEMBL document CHEMBL1133135, “Grignard-mediated synthesis and preliminary biological evaluation of novel 3-substituted farnesyl diphosphate analogues” (Bioorg Med Chem Lett, 2000)

What follows are compounds tested on CC(C)=CCC/C(C)=C/CC/C(C)=C/COP(=O)(O)OP(=O)(O)O.
“Protein farnesyltransferase (Homo sapiens) (from UniProt P49354+P49356)” gave a Km of 0.107 µM.

Each compound was assayed on CC(C)=CCC/C(C)=C/CC/C(=C/COP(=O)(O)OP(=O)(O)O)C1CCCC1 (assay: Km for mammalian protein Farnesyltransferase expressed in baculovirus).
“Protein farnesyltransferase (Homo sapiens) (from UniProt P49354+P49356)” showed a Km of 0.102 µM.

The compounds below were run against Protein farnesyltransferase (Homo sapiens) (UniProt P49354+P49356) (assay: Relative Vmax for Farnesyltransferase at 10 uM).
Assay type: protein-complex assay
Outline: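 Baculovirus-expressed, purified recombinant mammalian FTase in a continuous fluorometric assay with dansyl-GCVLS-OH peptide cosubstrate, testing each FPP analogue as alternative prenyl donor. Relative Vmax is the Vmax with analogue at 10 μM divided by the Vmax with FPP at 10 μM under the same conditions. Analogue concentrations were checked by phosphate analysis.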
Work on C=CC/C(=C\COP(=O)(O)OP(=O)(O)O)CC/C=C(\C)CCC=C(C)C yielded a Krel of 0.053.
Work on C=C/C(=C\COP(=O)(O)OP(=O)(O)O)CC/C=C(\C)CCC=C(C)C yielded a Krel of 0.521.
CC(C)=CCC/C(C)=C/CC/C(=C/COP(=O)(O)OP(=O)(O)O)C1CCCC1 was tested, and the Krel was 0.072.
CC(C)=CCC/C(C)=C/CC/C(=C/COP(=O)(O)OP(=O)(O)O)CC(C)C was tested, and the Krel was 0.
CC(C)=CCC/C(C)=C/CC/C(=C/COP(=O)(O)OP(=O)(O)O)C(C)C gave a Krel of 0.013.
In the case of CC(C)=CCC/C(C)=C/CC/C(=C/COP(=O)(O)OP(=O)(O)O)c1ccc(F)cc1, the Krel was 0.002.
Compound C=C(C)/C(=C\COP(=O)(O)OP(=O)(O)O)CC/C=C(\C)CCC=C(C)C has a Krel of 0.
CC(C)=CCC/C(C)=C/CC/C(=C/COP(=O)(O)OP(=O)(O)O)CC(C)(C)C gave a Krel of 0.042.
CCC/C(=C\COP(=O)(O)OP(=O)(O)O)CC/C=C(\C)CCC=C(C)C was tested, and the Krel was 0.078.
In the case of CCC(C)/C(=C\COP(=O)(O)OP(=O)(O)O)CC/C=C(\C)CCC=C(C)C (configuration not stated), the Krel was 0.
